Measured values from ChEMBL document CHEMBL4715690 (Bioorg Med Chem, 2016).
Active and inactive are the calls of the source. The rule behind the calls is not given here.

Key:
MDA-MB-468 = test: Antiproliferative activity against human MDA-MB-468 cells expressing c-MET assessed as reduction in cell viability incubated for 72 hrs by MTT assay; type: functional, cell-based; details: MDA-MB-468, 72 h
Procedure, shortened: (§1)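 Cells plated at 1×10⁴/well (6 wells/group) in RPMI-1640 with 10% FBS and left to adhere overnight. They were then switched to serum-free RPMI-1640 with 40 ng/mL HGF as mitogen plus at least four compound concentrations, or DMSO vehicle (final ≤0.1%), for 72 h, refed every other day. MTT (1 mg/mL) was added for 4 h, formazan dissolved in DMSO, and A570 read. Cell number came from a standard curve, survival was expressed versus DMSO, and IC50 was fitted by nonlinear regression.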

[1] = target: T1, Hepatocyte growth factor receptor (Homo sapiens, UniProt P08581); test: Inhibition of recombinant human His-tagged c-MET expressed in baculovirus expression system assessed as reduction in c-MET phosphorylation at 5 uM using Tyr6 as substrate incubated for 1 hr by Z'-lyte assay relative to control
T1 sequence (P08581 whole entry): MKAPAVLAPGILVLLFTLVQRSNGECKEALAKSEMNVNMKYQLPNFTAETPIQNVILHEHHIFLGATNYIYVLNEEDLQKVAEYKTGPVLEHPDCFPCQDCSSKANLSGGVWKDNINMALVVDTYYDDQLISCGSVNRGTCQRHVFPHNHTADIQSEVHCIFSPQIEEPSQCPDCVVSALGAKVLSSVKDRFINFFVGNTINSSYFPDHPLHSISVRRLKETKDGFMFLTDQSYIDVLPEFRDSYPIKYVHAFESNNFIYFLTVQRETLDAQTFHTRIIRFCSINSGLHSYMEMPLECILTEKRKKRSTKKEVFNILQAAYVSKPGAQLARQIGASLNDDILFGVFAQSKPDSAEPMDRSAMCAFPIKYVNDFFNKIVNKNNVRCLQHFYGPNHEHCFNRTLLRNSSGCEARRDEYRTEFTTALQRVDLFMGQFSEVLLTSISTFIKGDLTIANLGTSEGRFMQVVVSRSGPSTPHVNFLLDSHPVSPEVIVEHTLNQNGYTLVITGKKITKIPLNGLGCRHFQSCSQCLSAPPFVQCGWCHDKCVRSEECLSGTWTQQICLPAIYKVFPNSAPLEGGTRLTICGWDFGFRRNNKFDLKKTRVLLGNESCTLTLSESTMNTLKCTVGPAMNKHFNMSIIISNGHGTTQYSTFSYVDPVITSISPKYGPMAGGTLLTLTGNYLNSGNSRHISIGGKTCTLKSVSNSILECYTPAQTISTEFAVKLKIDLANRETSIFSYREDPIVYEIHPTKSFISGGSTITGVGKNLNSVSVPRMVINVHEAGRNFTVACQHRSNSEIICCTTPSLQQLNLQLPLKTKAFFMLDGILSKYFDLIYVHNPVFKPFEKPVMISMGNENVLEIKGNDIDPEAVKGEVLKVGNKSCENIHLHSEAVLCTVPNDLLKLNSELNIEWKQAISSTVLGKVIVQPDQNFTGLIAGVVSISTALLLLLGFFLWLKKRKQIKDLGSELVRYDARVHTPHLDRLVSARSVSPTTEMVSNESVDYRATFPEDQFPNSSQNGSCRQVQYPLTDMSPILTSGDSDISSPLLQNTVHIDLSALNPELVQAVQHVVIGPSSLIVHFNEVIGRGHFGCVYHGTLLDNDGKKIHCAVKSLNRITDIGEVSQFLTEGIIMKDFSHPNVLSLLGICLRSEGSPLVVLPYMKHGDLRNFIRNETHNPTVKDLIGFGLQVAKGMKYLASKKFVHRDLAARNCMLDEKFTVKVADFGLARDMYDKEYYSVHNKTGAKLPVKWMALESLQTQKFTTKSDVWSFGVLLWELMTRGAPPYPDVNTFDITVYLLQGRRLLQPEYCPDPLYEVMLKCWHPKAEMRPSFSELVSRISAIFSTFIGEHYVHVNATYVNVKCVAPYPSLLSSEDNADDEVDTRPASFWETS
Procedure, shortened: (§2)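 Cell-free Z′-LYTE Tyr6 assay with recombinant human wild-type or M1250T mutant c-Met kinase at 2500 ng/mL, plus 200 μM ATP, 4 μM Tyr6 peptide and inhibitor. Reaction ran 1 h at room temperature, followed by protease development for 1 h. Readout was the 445/520 nm emission ratio. IC50 from nonlinear regression of log concentration vs % phosphorylation; n=3/dose.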

[2] = Cytotoxicity against human MCF-10A cells assessed as cell viability at 20 uM incubated for 72 hrs by MTT assay; type: cell-based; details: read-out: Activity
[3] = Cytotoxicity against human MCF-10A cells assessed as cell viability at 5 uM incubated for 72 hrs by MTT assay; type: cell-based; details: read-out: Activity
MDA-MB-231 [4] = test: Cytotoxicity against human MDA-MB-231 cells assessed as reduction in cell viability at 25 uM incubated for 24 hrs by LDH assay relative to control; type: functional
Procedure, shortened: (§3)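 MDA-MB-231 cells seeded at 3×10⁴/well and allowed to attach, then treated in triplicate in 5% serum medium for 24 h at 37 °C. Triton X-100 gave maximum release, and […]. Supernatant was reacted with NAD⁺, lactate, INT and diaphorase for 30 min at room temperature, then read at A490. % cytotoxicity was computed relative to spontaneous and maximum release.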

BT-474 = test: Antiproliferative activity against human BT-474 cells expressing c-MET assessed as reduction in cell viability incubated for 72 hrs by MTT assay; type: functional, cell-based; details: BT-474, 72 h; procedure, shortened: as §1
MDA-MB-231 [5] = test: Reduction of c-MET expression level in human MDA-MB-231 cells at 15 to 30 uM incubated for 48 hrs by Western blot analysis; type: functional, cell-based; details: dose 15-30 µM
Procedure, shortened: (§4)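 MDA-MB-231 cells seeded at 1×10⁶ per 100 mm dish and left overnight. Cells were treated with compound or DMSO in serum-free medium containing HGF 50 ng/mL for 48 h. RIPA lysates (30 μg protein) were run on SDS-PAGE and transferred to PVDF. Membranes were blocked in 5% BSA/TBST and probed overnight at 4 °C with primary antibodies, then HRP secondary; chemiluminescent detection.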

MDA-MB-231 [6] = test: Antitumor activity against GFP-tagged human MDA-MB-231 cells xenografted in athymic nude-Foxn1nu/Fox1+ mouse assessed as the reduction in tumor growth at 10 mg/kg, ip dosed 3 times per week for 3 weeks treatment started 14 days of post inoculation; type: functional; details: MDA-MB-231, ip, 504 h, read-out: TGI
Procedure, shortened: (§5)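 Female athymic nude mice, 4–5 weeks old, received 1×10⁶ MDA-MB-231/GFP cells into the second mammary fat pad (orthotopic), n = 5/group. Dosing was 10 mg/kg i.p. 3×/week or DMSO/saline vehicle, starting on day 14 after inoculation. Tumor volume was taken as L/2 × W², with body weight and clinical signs monitored. Mice were killed on day 33 and tumors excised and weighed.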

MCF7 = test: Antiproliferative activity against human MCF7 cells expressing c-MET assessed as reduction in cell viability incubated for 72 hrs by MTT assay; type: functional, cell-based; details: MCF7, 72 h; procedure, shortened: as §1
MDA-MB-231 [7] = test: Antiinvasive activity against human MDA-MB-231 cells assessed as reduction in HGF-mediate cell invasion at 8 uM incubated for 24 hrs by fluorescence based assay relative to control; type: functional; design: scale not given: the % may be the effect or the level left
Procedure, shortened: (§6)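 Cells starved 16 h in serum-free RPMI-1640, then 25,000 cells placed in rehydrated basement-membrane inserts. The bottom wells held 5% serum medium with test compound or DMSO vehicle, and invasion was induced with 40 ng/mL HGF. After 24 h at 37 °C, invaded cells were stained with calcein AM and read at ex 485/em 520 nm. Cell number came from a standard curve; triplicates.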

MDA-MB-231 [8] = test: Antiproliferative activity against human MDA-MB-231 cells expressing c-MET assessed as reduction in cell viability incubated for 72 hrs by MTT assay; type: functional, cell-based; details: MDA-MB-231, 72 h
Procedure, shortened: (§7)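 MTT proliferation. Cells in exponential growth were seeded at 1×10⁴/well (6 wells/group) in RPMI-1640 with 10% FBS and left to adhere overnight. They were then switched to serum-free RPMI-1640 with 40 ng/mL HGF as mitogen plus test doses (at least four concentrations) or DMSO vehicle (≤0.1% final), refreshed every other day. After 72 h, 1 mg/mL MTT was added for 4 h, DMSO solubilized, A570 read. Cell number came from a standard curve, and IC50 was fitted by nonlinear regression of log concentration versus % survival.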

[9] = Cytotoxicity against human MCF-10A cells assessed as cell viability at 10 uM incubated for 72 hrs by MTT assay; type: cell-based; details: read-out: Activity
[10] = Cytotoxicity against human MCF-10A cells assessed as cell viability at 30 uM incubated for 72 hrs by MTT assay; type: cell-based; details: read-out: Activity
HL-60 = test: Cytotoxicity against human HL-60 cells assessed as reduction in cell viability incubated for 72 hrs by MTT assay; type: functional, cell-based; details: HL-60, 72 h
T47D = test: Antiproliferative activity against human T47D cells assessed as reduction in cell viability incubated for 72 hrs by MTT assay; type: functional, cell-based
Procedure, shortened: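 Cells plated at 1×10⁴/well in RPMI-1640 with 10% FBS and left to adhere overnight. They were then fed serum-free RPMI-1640 containing 40 ng/mL HGF and at least four compound concentrations, 6 wells/group, for 72 h, with medium renewed every other day. MTT 1 mg/mL for 4 h, formazan dissolved in DMSO, A570. Cell number came from a standard curve; IC50 from nonlinear regression of log concentration vs % survival relative to DMSO.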

MDA-MB-231 [11] = test: cells; details: Homo sapiens, MDA-MB-231, 24 h
[12] = Antiproliferative activity against human MCF7-DOX cells expressing c-MET assessed as reduction in cell viability incubated for 72 hrs by MTT assay; type: functional, cell-based; procedure, shortened: as §7
[13] = target: T1, Hepatocyte growth factor receptor; test: Inhibition of recombinant human His-tagged c-MET expressed in baculovirus expression system assessed as reduction in c-MET phosphorylation at 10 uM using Tyr6 as substrate incubated for 1 hr by Z'-lyte assay relative to control; procedure, shortened: as §2
[14] = target: Hepatocyte growth factor receptor (Homo sapiens, UniProt P08581, M1250T); test: Inhibition of recombinant human His-tagged c-MET M1250T mutant expressed in baculovirus expression system assessed as reduction in c-MET phosphorylation using Tyr6 as substrate incubated for 1 hr by Z'-lyte assay
Hepatocyte growth factor receptor (Homo sapiens, UniProt P08581, M1250T), sequence (P08581 whole entry M1250T): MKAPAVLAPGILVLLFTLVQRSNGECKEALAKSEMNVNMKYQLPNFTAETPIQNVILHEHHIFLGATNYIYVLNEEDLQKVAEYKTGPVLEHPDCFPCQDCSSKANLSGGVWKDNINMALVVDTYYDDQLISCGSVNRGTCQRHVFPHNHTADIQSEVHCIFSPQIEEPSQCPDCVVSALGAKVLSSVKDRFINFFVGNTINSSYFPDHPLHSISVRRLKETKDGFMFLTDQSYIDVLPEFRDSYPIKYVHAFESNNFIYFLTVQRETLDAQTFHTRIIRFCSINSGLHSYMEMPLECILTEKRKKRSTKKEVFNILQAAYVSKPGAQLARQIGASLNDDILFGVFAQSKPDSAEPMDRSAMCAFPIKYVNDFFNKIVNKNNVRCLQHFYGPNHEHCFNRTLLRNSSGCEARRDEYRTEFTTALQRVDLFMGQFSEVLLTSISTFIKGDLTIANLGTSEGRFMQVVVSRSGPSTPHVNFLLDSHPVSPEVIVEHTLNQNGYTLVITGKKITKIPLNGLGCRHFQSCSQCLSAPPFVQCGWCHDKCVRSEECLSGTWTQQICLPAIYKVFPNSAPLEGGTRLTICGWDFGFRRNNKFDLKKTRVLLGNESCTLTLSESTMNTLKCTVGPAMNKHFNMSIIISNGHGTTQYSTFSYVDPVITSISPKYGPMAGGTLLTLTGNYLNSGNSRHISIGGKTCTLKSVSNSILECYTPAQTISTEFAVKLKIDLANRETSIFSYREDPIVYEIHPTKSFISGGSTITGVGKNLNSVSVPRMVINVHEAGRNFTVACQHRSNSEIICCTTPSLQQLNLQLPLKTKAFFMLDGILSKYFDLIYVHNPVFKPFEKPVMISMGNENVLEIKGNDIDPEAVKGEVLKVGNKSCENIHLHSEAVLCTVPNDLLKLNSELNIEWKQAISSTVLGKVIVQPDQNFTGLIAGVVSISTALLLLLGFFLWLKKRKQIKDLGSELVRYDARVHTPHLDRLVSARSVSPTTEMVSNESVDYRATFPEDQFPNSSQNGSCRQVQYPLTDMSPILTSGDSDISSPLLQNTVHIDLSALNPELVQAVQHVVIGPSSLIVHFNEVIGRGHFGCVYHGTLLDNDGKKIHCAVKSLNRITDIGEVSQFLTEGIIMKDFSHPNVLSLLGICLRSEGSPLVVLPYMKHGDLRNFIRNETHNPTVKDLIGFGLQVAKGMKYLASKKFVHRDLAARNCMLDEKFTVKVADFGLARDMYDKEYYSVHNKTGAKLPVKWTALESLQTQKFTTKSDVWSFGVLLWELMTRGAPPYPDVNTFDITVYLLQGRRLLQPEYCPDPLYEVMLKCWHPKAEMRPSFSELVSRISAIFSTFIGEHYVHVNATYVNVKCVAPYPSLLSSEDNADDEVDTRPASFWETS

SK-BR-3 = test: Antiproliferative activity against human SK-BR-3 cells expressing c-MET assessed as reduction in cell viability incubated for 72 hrs by MTT assay; type: functional, cell-based; details: SK-BR-3, 72 h; procedure, shortened: as §1
[15] = target: T1, Hepatocyte growth factor receptor; test: Inhibition of c-MET in human MDA-MB-231 cells assessed as reduction in c-MET phosphorylation level at 15 to 30 uM incubated for 48 hrs by Western blot analysis; type: cell-based; details: dose 15-30 µM; procedure, shortened: as §4
A549 = test: Cytotoxicity against human A549 cells assessed as reduction in cell viability incubated for 72 hrs by MTT assay; type: functional, cell-based; details: A549, 72 h
[16] = target: T1, Hepatocyte growth factor receptor; test: Inhibition of recombinant human His-tagged c-MET expressed in baculovirus expression system assessed as reduction in c-MET phosphorylation using Tyr6 as substrate incubated for 1 hr by Z'-lyte assay; procedure, shortened: as §2
MDA-MB-231 [17] = test: Cytotoxicity against human MDA-MB-231 cells assessed as reduction in cell viability at 50 uM incubated for 24 hrs by LDH assay relative to control; type: functional; procedure, shortened: as §3
MDA-MB-231 [18] = test: Antiinvasive activity against human MDA-MB-231 cells assessed as reduction in HGF-mediate cell invasion at 4 uM incubated for 24 hrs by fluorescence based assay relative to control; type: functional; design: scale not given: the % may be the effect or the level left; procedure, shortened: as §6
[19] = Toxicity in athymic nude-Foxn1nu/Fox1+ mouse assessed as effect on body weight at 10 mg/kg, ip dosed 3 times per week for 3 weeks treatment started 14 days of post inoculation; type: organism-based; details: in vivo, 504 h; procedure, shortened: as §5
MDA-MB-231 [20] = test: Antiinvasive activity against human MDA-MB-231 cells assessed as reduction in HGF-induced cell invasion incubated for 24 hrs by fluorescence based assay; type: functional; procedure, shortened: as §6
MDA-MB-231 [21] = test: Antiinvasive activity against human MDA-MB-231 cells assessed as reduction in HGF-mediate cell invasion at 30 uM incubated for 24 hrs by fluorescence based assay relative to control; type: functional; design: scale not given: the % may be the effect or the level left; procedure, shortened: as §6
MDA-MB-231 [22] = test: Antiinvasive activity against human MDA-MB-231 cells assessed as reduction in HGF-mediate cell invasion at 15 uM incubated for 24 hrs by fluorescence based assay relative to control; type: functional; design: scale not given: the % may be the effect or the level left; procedure, shortened: as §6
Bel-7402 = test: Cytotoxicity against human Bel-7402 cells assessed as reduction in cell viability incubated for 72 hrs by MTT assay; type: functional, cell-based; details: Bel-7402, 72 h
MOLT-4 = test: Cytotoxicity against human MOLT-4 cells assessed as reduction in cell viability incubated for 72 hrs by MTT assay; type: functional, cell-based; details: MOLT-4, 72 h

SMILES | IC50 (MDA-MB-468) | inhibition [1] | viability at 72 h, 20 µM [2] | IC50 (BT-474) | IC50 (MCF7) | IC50 (MDA-MB-231 [8]) | IC50 (HL-60) | IC50 [12] | inhibition [13] | IC50 (SK-BR-3) | IC50 (A549) | Activity (MDA-MB-231 [21]) | Activity (MDA-MB-231 [22]) | other results
C=CC(C)(C)[C@@]12C=C(O)C(=O)N3/C(=C/c4cnc[nH]4)C(=O)N[C@]31N(OC)c1ccccc12 | 8.9 µM | 56.3% | 74.4% | 2.7 µM | 1.9 µM | 6.8 µM | 7.4 µM | 3.2 µM | 88% | 2.8 µM | 19.9 µM | – | – | viability at 72 h, 5 µM [3]: 100%; inhibition at 25 µM (MDA-MB-231 [4]): 2.5%; inhibition (MDA-MB-231 [5]): inactive; inhibition in vivo at 10 mg/kg (MDA-MB-231 [6]): 65%; Activity (MDA-MB-231 [7]): 57.5%; viability at 72 h, 10 µM [9]: 98.8%; viability at 72 h, 30 µM [10]: 48.9%; IC50 (T47D): > 40 µM; IC50 (MDA-MB-231 [11]): 1.8 µM; IC50 [14]: 2.1 µM; inhibition [15]: Active; IC50 [16]: 4.2 µM; inhibition [16]: Dose-dependent effect; inhibition at 50 µM (MDA-MB-231 [17]): 9.4%; Activity (MDA-MB-231 [18]): 30.7%; Activity [19]: Non-Toxic; Activity (MDA-MB-231 [20]): Dose-dependent effect
O=C1N[C@@H](Cc2c[nH]c3ccccc23)C(=O)N/C1=C/c1cnc[nH]1 | 40 µM | 0% | – | 40 µM | 40 µM | 31.8 µM | – | 23.8 µM | 10.2% | 40 µM | – | 83% | 46.1% | –
C=CC(C)(C)[C@@]12C=C(O)C(=O)N3/C(=C/c4cn([C@H]5C[C@@]6(O)O[C@@H]7C[C@@]6(C)[C@]6(C[C@]8(C)CCC(C)(C)[C@@H]8[C@@H]76)[C@@H]5C)cn4)C(=O)N[C@]31N(OC)c1ccccc12 | – | – | – | – | – | – | 1.8 µM | – | – | – | 1.8 µM | – | – | IC50 (Bel-7402): 1.8 µM; IC50 (MOLT-4): 1.8 µM
C=CC(C)(C)[C@@]12C[C@H]3C(=O)N/C(=C/c4c[nH]cn4)C(=O)N3[C@@H]1Nc1ccccc12 [ROQUEFORTINE C] | 28.6 µM | 39.7% | 98.4% | 29.6 µM | 21.7 µM | 23.5 µM | – | 24.4 µM | 59.7% | 23.4 µM | – | 79.3% | 47.6% | –
